Assay results reported in ChEMBL document CHEMBL1144022, “Synthesis and anti-HIV activity of 4'-substituted 4'-thiothymidines: a new entry based on nucleophilic substitution of the 4'-acetoxy group” (J Med Chem, 2008).
Activity calls are given as the source filed them. No cut-off for these calls is given here.

How the values were obtained:
[1] = system: Human immunodeficiency virus 1; experiment: Antiviral activity against HIV1 3B in human MT4 cells assessed as virus-induced cytopathogenicity after 4 days by MTT assay; type: functional, organism-based; settings: Human immunodeficiency virus 1, 3B, MT4, 96 h
Method in brief: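 MT-4 cells (1 × 10⁵ cells/mL) were infected with HIV-1 IIIB at an MOI of 0.02 and cultured with various concentrations of compound for 4 days at 37 °C. Viable cells were counted by MTT. The value is the concentration giving 50% protection against the viral cytopathic effect.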

[2] = system: Human immunodeficiency virus type 1 reverse transcriptase (Human immunodeficiency virus 1), Q72547 [M184V]; experiment: Activity at reverse transcriptase M184V mutant in HIV1 assessed as suppression of replication
[3] = Cytotoxicity against human M8166 cells after 4 days by MTT assay; type: cell-based
[4] = Cytotoxicity against human MT4 cells after 4 days by MTT assay; type: cell-based
Method in brief: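 Mock-infected MT-4 cells were run in parallel with the antiviral assay, with various concentrations of compound for 4 days at 37 °C. Viability was read by MTT. The value is the concentration that reduces viability by 50%.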

[5] = system: Human immunodeficiency virus 2; experiment: Antiviral activity against HIV2 in human M8166 cells assessed as virus-induced cytopathogenicity after 4 days by MTT assay; type: functional, organism-based; settings: Human immunodeficiency virus 2, M8166, 96 h
Method in brief: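 M8166 cells (1 × 10⁵) were infected with HIV-2 at an MOI of 0.1 and cultured with various concentrations of compound for 4 days at 37 °C. Viability was read by MTT. The value is the concentration giving 50% protection against the viral cytopathic effect.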

Row | SMILES | EC50 [1] [µM] | Activity [2] | CC50 at 96 h [3] [µM] | CC50 at 96 h [4] [µM] | EC50 [5] [µM]
1 | Cc1cn([C@H]2C[C@H](O)[C@@](C#N)(CO)S2)c(=O)[nH]c1=O | 0.037 | Active | > 10 | > 100 | 0.023
2 | CO[C@]1(CO)S[C@@H](n2cc(C)c(=O)[nH]c2=O)C[C@@H]1O | > 4 |  | > 100 | > 100 | 1.2
3 | Cc1cn([C@H]2C[C@H](O)[C@](CO)(N=[N+]=[N-])S2)c(=O)[nH]c1=O | 0.02 |  | > 10 | 40 | 0.024
4 | C#C[C@]1(CO)S[C@@H](n2cc(C)c(=O)[nH]c2=O)C[C@@H]1O | 0.31 | Active | > 10 | > 100 | 0.13
5 | Cc1cn([C@H]2C[C@H](O)[C@](CO)(Sc3ccccc3)S2)c(=O)[nH]c1=O | > 100 |  | > 100 | > 100 | > 100
6 | C=CC[C@]1(CO)S[C@@H](n2cc(C)c(=O)[nH]c2=O)C[C@@H]1O | > 100 |  | > 100 | > 100 | > 100
